Hits are enriched below; roughly 1.4% of the tested compounds scored in any of these assays.
FXIIa inh: human FXIIa protease inhibitors, primary screen, biochemical, 1536-well. purified FXIIa, Boc-QGR-AMC fluorogenic substrate, 2 h. hit rate 0.3% among 220,000. Coagulation factor XII (Homo sapiens), P00748. inhibition, % at 5 µM; in the data active = inhibition above about 40%;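 also: 0% = enzyme with no compound and 100% = blank without enzyme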
CTSL1 counter: Fasciola hepatica cathepsin L1 inhibitors, primary screen, counter-screen for PFM18AAP inhibitor project, biochemical, QFRET, fluorogenic peptide substrate | inhibition, % at 5.96 µM | hit rate 0.49% among 300,000 | recombinant F. hepatica cathepsin L1, Z-Leu-Arg-MCA fluorescence;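 active = inhibition above the mean of all tested compounds plus 3 SD, set per screening campaign, cut at about 17% in these data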;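 also: 0% = plate median of test compound wells and 100% = 1 µM Z-Phe-Ala-diazomethylketone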
FXIa inh: human FXIa protease inhibitors, primary screen, biochemical, 1536-well; Coagulation factor XI (Homo sapiens), P03951; purified FXIa, Boc-Glu-Ala-Arg-AMC fluorogenic substrate; inhibition, % at 5 µM; hit rate 0.14% among 220,000; AID 798, 2007;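 active = inhibition of at least 40%; inactive = inhibition below 40%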;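 also: fluorescence of freed AMC excited at 355 nm; 0% = enzyme without compound and 100% = no enzyme blank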
Target sequence (P03951 19-387 limits assumed): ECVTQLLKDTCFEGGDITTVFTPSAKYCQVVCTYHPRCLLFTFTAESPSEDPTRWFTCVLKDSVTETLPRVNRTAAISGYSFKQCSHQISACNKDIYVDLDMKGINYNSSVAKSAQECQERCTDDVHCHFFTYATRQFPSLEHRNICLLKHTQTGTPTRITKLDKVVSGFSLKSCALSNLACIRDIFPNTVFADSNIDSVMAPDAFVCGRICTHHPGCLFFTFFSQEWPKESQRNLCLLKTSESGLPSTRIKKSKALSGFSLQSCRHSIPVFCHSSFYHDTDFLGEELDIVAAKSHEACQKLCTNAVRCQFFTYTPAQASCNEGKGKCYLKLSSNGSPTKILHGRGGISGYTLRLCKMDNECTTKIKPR
Target sequence (P03951 388-625 limits assumed): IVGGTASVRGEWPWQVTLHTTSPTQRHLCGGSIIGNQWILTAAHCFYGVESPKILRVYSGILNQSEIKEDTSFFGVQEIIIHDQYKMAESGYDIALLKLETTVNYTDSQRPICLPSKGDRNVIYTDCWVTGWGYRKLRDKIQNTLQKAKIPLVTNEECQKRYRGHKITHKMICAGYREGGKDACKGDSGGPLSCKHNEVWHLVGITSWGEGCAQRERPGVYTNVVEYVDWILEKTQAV
Rce1 inhib: yeast Rce1p protease inhibitors, primary screen, biochemical, fluorescence, cell-free homogeneous. CAAX prenyl protease 2 (Saccharomyces cerevisiae (strain ATCC 204508 / S288c)), Q03530. yeast membranes, quenched prenylated peptide cleavage fluorescence. calls only. hit rate 0.27% among 290,000. AID 2563, 2010;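 active = fall in fluorescence gain of 50% or more versus controls, with final raw signal at or below 3038400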;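 also: plate controls were neutral control wells for no effect and wells lacking membranes for full effect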
Thrombin inh: human alpha-thrombin inhibitors, primary screen, counter-screen for coagulation protease inhibitor project, biochemical, 1536-well, fluorogenic AMC substrate | inhibition, % at 5 µM | Boc-VPR-AMC fluorogenic substrate cleavage | hit rate 0.26% among 220,000;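 active = inhibition at or above 40%; inactive = inhibition below 40%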;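 also: 0% = enzyme with no compound and 100% = wells without enzyme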
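Material: human alpha-thrombin enzyme / Medium: pH 7.5 Tris (50 mM) with NaCl 150 mM, Tween 20 0.05% / Compound: single-point dosing at 5 µM, 0.2% DMSO / Incubation: enzyme reaction carried out at room temperature / Detection: AMC fluorescence, 355/460 nm / Read-out basis: percent inhibition scaled between no-compound controls and no-enzyme blanks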
KLK5 inh: human KLK5 protease inhibitors, primary screen, biochemical, 1536-well; recombinant hK5, fluorogenic AMC substrate cleavage; inhibition, % at 5 µM; hit rate 0.59% among 210,000; AID 873, 2007;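 active = inhibition of 40% or more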;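 also: 0% = enzyme controls without compound and 100% = no-enzyme blanks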
Starred values were filed as active, the others as inactive; i = inactive; x = no result given; + = active, no number.

SMILES	FXIIa inh	CTSL1 counter	FXIa inh	Rce1 inhib	Thrombin inh	KLK5 inh
COc1ccccc1CN1CCC(n2nccc2NC(=O)CCc2ccccc2)CC1	x	-1	x	i	x	x
Cc1cccc(OCCN2C(=O)C(=O)c3cc(C)ccc32)c1	8	4	-2	+	-14	0
Cc1occc1C(=O)NNC(=O)c1ccccc1C(=O)O	0	0	-6	i	-5	-7
CSCc1ccc(C(=O)NC(C)c2ccc(-n3ccnc3)cc2)cc1 (stereo unspecified)	x	x	x	i	x	x
CCOc1ccc(OCCC(=O)OCC(=O)N2CCN(S(=O)(=O)c3ccc(Cl)cc3)CC2)cc1	x	-35	x	i	x	x
CC[N+](C)(C)CC/C=C1/c2ccccc2Sc2ccc(Cl)cc21	8	2	3	i	-3	-2
COc1cccc(/C=N\NC(=O)Cn2nnc3ccccc32)c1O	9	0	-3	i	-1	-9
O=C(NCc1cccs1)C1CCC(CNS(=O)(=O)c2cccc3nsnc23)CC1 (stereo unspecified)	8	-1	2	i	2	52*
CCOC(=O)c1nn(-c2ccc(C)cc2)c(=O)c2c(N)scc12	15	17*	12	i	1	-13
Cc1c(C)n(CC(O)CN2CCCCC2)c2ccccc12 (stereo unspecified)	3	4	-3	i	-4	-6
O=C(c1cccnc1)N1N=C(c2cccs2)CC1c1ccc(F)cc1 (stereo unspecified)	-1	3	-4	i	4	-1
CCS(=O)(=O)Nc1c(C(=O)O)[nH]c2ccccc12	-1	-4	-3	+	-6	-1
COc1ccc(S(=O)(=O)N2CCC(NC(=O)c3ccccc3)CC2)cc1	x	0	x	i	x	x
CC1(C)CC(=O)C2=C(C1)c1c(ccc3ccccc13)NC2c1ccc(OCC(=O)O)cc1 (stereo unspecified)	x	-4	x	i	x	x
CCOC(=O)C1=C(CSc2nc(C)cc(C)c2C#N)OC(N)=C(C#N)C1c1cccs1 (stereo unspecified)	17	22*	7	x	3	-3
COC(CNC(=O)C1CCCN(S(=O)(=O)c2c(C)noc2/C=C/c2cccs2)C1)OC (stereo unspecified)	7	5	1	i	4	-6
COc1ccc(CNC(=O)CN2C(=O)CCSc3ccc(S(=O)(=O)N4CCCC4)cc32)cc1	x	-1	x	i	x	x
Cc1c(CCC(=O)O)c(=O)oc2cc(OCc3cccc(F)c3)ccc12	x	3	x	+	x	x
CC(C)NC[C@H](O)COc1cccc2[nH]ccc12	7	86*	2	i	2	3
N#Cc1nc(N2CCCCC2)nc(N2CCOCC2)n1	4	76*	-6	i	-7	14
NS(=O)(=O)c1cccc(NC(=O)CSc2nc3ccccc3[nH]2)c1	10	0	7	i	-2	-4
Cc1oc(=O)c(NC(=O)c2cccc(Cl)c2)cc1C(=O)c1ccccc1	13	55*	5	i	1	-29
CC(C)Cn1c(N)c(C(=O)COC(=O)c2ccc(O)cc2O)c(=O)n(C)c1=O	x	2	x	i	x	x
Cc1cc(N(C)C)c(C#N)c(NCc2ccccc2)n1	27	3	3	i	19	64*
COc1cccc(C(=O)Nc2sc3c(c2C(=O)O)CCCC3)c1	x	x	x	i	x	x
SMILES	FXIIa inh	CTSL1 counter	FXIa inh	Rce1 inhib	Thrombin inh	KLK5 inh
Cc1ccc(C(=O)c2c(C)oc3c2C(=O)C(=O)c2ccccc2-3)cc1	21	-6	7	i	4	14
CCOc1ccc(CSCCNC(=S)Nc2ccccc2)cc1	-6	-5	1	i	20	51*
CC(=O)Oc1cc2c(cc1Cl)C(c1cccs1)CC1(CC(C)(C)NC(=S)N1)O2 (stereo unspecified)	0	-10	-7	x	-8	-1
COc1ccc(NC(=O)CN2CCc3ccccc3C2)c([N+](=O)[O-])c1	x	5	x	x	x	x
N#CCCN(C(=O)COC(=O)c1ccc(S(=O)(=O)Nc2ccccc2)cc1)c1ccccc1	4	-4	-3	i	-8	-16
O=C(CCCCCNC(=O)c1ccccc1)C[N+](=O)[O-]	5	4	-3	i	-11	2
O=C(O)/C=C/C(=O)Nc1cccnc1	11	0	16	x	31	72*
NC(=O)c1cc2cc(Cl)ccc2o/c1=N/NC(=O)c1cccs1	14	4	-1	i	4	3
CC1OC2(OC1C)C(=O)Nc1ccccc12 (stereo unspecified)	30	1	6	i	1	-1
O=C(Nc1sc2c(c1C(=O)c1ccc(Cl)cc1)CCCC2)c1cccnc1	10	4	-4	+	-17	-11
COc1ccc(-c2nc3ccccc3n2Cc2ccccc2)cc1	10	-4	-2	i	-5	-5
CN(C(=O)c1ccc2c(c1)SC1=NS(=O)(=O)CCN12)C(c1ccccc1)c1ccccc1	-4	1	-13	+	-4	-21
CN1CCN(C(=O)c2cc3c(C(F)(F)F)nn(C)c3s2)CC1	2	-2	-5	i	4	48*
Cc1ccc(NC(=S)Nc2cccc3cnccc23)cc1	4	1	-2	i	-1	-3
CCOc1ccc(CCNC(=O)c2ccc(C)c(NC3=NC4CS(=O)(=O)CC4S3)c2)cc1 (stereo unspecified)	x	-2	x	i	x	x
CC1CCCN(CCCNC(=O)c2ccc3c(c2)N(Cc2ccccc2F)C(=O)c2ccccc2S3(=O)=O)C1 (stereo unspecified)	x	-4	x	i	x	x
O=C(Nc1nc(-c2ccc(Cl)s2)cs1)c1cccs1	73*	2	91*	i	39	16
CCOC(=O)CNc1nc(Cl)nc(N2CCCCC2)n1	3	1	-3	i	-5	-2
CC(=O)N1CCc2c(sc(NC(=O)c3cccc(N4C(=O)CCC4=O)c3)c2C(N)=O)C1	x	25*	x	i	x	x
C#CCOCCOCCOCCNc1nc(N2CCN(C(=O)[C@H]([C@@H](C)CC)n3cc([C@@H](N)CC(C)C)nn3)CC2)nc(N2CCN(C(=O)[C@H]([C@@H](C)CC)n3cc([C@@H](N)CC(C)C)nn3)CC2)n1	6	25*	-3	i	-4	-3
CC(C)Cc1cc(C(=O)NCc2cccs2)no1	8	-4	8	i	21	55*
COc1cccc2cc(C(=O)NCC3CCCO3)c(=O)oc12 (stereo unspecified)	17	-1	14	i	104*	44*
CC(=O)c1cccc(NC(=O)CNC(=O)c2sc3ccccc3c2Cl)c1	x	1	x	i	x	x
